FLuc stim CS: firefly luciferase counter-screen for stimulation assays; ATPlite luciferase biochemical, luminescence, 10 min; 0 = ATP-free wells, 1 = DMSO control; activation factor at 10 µM; 200,000 tested, under 10 active;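 active = luciferase activation factor, scaled between plate controls, of at least 2 with compound at 10 µM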
Target sequence (P08659 whole entry, looked up): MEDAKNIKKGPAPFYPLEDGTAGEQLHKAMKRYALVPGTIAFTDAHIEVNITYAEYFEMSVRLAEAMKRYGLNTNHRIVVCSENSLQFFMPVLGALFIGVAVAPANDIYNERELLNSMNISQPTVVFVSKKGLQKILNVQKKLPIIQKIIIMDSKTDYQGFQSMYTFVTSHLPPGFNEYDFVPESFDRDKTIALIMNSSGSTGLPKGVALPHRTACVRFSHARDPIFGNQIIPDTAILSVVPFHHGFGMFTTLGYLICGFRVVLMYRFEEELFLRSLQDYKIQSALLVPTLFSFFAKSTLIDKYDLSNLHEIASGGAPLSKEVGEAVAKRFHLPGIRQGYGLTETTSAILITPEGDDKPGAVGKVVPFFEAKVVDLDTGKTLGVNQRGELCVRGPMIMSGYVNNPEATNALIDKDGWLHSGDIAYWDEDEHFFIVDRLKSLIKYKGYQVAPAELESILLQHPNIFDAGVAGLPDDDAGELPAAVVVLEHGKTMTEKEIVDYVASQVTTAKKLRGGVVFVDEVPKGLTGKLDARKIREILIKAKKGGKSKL
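test system = cell-free luciferase reagent | medium = PBS as buffer for the ATP substrate | dosing = test compounds dosed from 2 mM stocks in 100% DMSO | incubation = 10 min at ambient temperature | detection = luminescence measurement of luciferase light output | benchmarks = low control with PBS replacing ATP, high control enzyme plus ATP without compound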
FLuc inhib CS: Photinus pyralis luciferase inhibition counter-screen; ATPLite firefly luciferase biochemical luminescence, 10 min; inhibition, % at 10 µM; hit rate 1.5% among 200,000; AID 1006;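 active = inhibition above about 50% when tested at 10 µM, limit read from the data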
C8 TRAIL sens: sensitizes caspase-8 expressing cells to TRAIL; inhibition (viability loss, TRAIL sensitization), % at 10 µM; hit rate 1% among 360,000; AID 624354; NB7+C8 cells + TRAIL, ATPlite viability luminescence;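 active = compounds causing at least 50% loss of cell viability in the single-dose screen, relative to plate controls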
APP 5'UTR act: activates APP 5'UTR luciferase reporter | SH-SY5Y APP 5'UTR luciferase reporter, luminescence; zero percent = DMSO vehicle wells | activation, % at 2 µM | hit rate 1% among 190,000;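 active = activation above a set limit, based on mean plus 3 SD of controls, cut at about 140% in these data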
NF-kB neuron act: compounds increasing NF-kB expression in human neuronal cells | NF-kB reporter expression; active compounds read high | fold change at 12.5 µM | hit rate 1.6% among 190,000 | AID 1239; in the data active = fold change above about 3.3
PPC-1+TRAIL kill: PPC-1 cancer cell killing with TRAIL present; PPC-1 cells + TRAIL, ATPLite viability luminescence; cell killing (% activity), % at 4 µM or 5 µM; hit rate 0.41% among 220,000;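 active = cell killing above 50% in the first pass at 4 µM, then a duplicate retest at 5 µM averaging 50% or more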;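 note: plate controls were cells with TRAIL plus DMSO for no effect and medium-only wells lacking cells for full effect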
* hit, by the source's call; / = no result given; ! = not confirmed by another sample. The list is not random: actives were taken first. Their share in the collection is about 2.2%.

SMILES | FLuc stim CS | FLuc inhib CS | C8 TRAIL sens | APP 5'UTR act | NF-kB neuron act | PPC-1+TRAIL kill
O=C1/C(=C/Nc2ccc3c(c2)OCO3)CCc2ccccc21 | 0.1 | 94* | 86* | 153* | 2.2 | 27
CCOc1ncccc1C(=O)Nc1ccc(F)c(Cl)c1 | 1 | -1 | -4 | -5 | 1.1 | 10
CCc1ccc(CNC(=O)Cc2ccc(NC(=O)C3=C(C)OCCS3)cc2)cc1 | / | / | 53* | / | / | /
O=C(N=Nc1ccc(NOC(=O)c2ccccc2Br)cc1)c1ccccc1O | 0.4 | 61* | / | 16 | 1.4 | 48
COc1ccc(N/C=C2\CCOC2=O)cc1 | 1.1 | -6 | -1 | 22 | 0.99 | -9
Cc1ccccc1C(=O)O/N=C(\N)c1cccc([N+](=O)[O-])c1 | 0.1 | 91* | 74* | 89 | 3.2 | 36
Cc1nc2c(C(=O)Nc3ccc(N4CCCC(O)C4)cc3)snc2c(=O)[nH]1 (stereo unspecified) | / | / | 20 | / | / | -4
CC1=CC(C)C(=O)N(C)C(C)=C1 (stereo unspecified) | / | / | 11 | / | / | /
O=C(Nc1nc2ccc(F)cc2s1)c1cccs1 | 0.5 | 50* | 34 | 112 | 7.4* | 17
CCc1ccc(N=C2N=C(N)c3ccccc32)cc1 | 0.1 | 92* | 38 | 22 | 1.9 | 26
O=C(CCl)Nc1c(C(=O)Nc2ccc3c(c2)OCCO3)oc2ccccc12 | / | / | 61* | / | / | /
Cc1nn(C(=O)c2cccs2)c(N)c1-c1ccccc1 | 0.7 | 33 | 3 | 17 | 3.4* | 5
Cc1ccn(-c2ccc(NC(=O)c3cccs3)cc2)n1 | / | / | 55* | / | / | /
O=C1NC(=O)C2(C=C(c3ccccc3)C(O)(c3ccccc3)C2)N1 (stereo unspecified) | / | / | -20 | / | / | /
NC1=CC(=O)C(=O)c2ccccc21 | / | / | 92* | / | / | /
CC1(C)Oc2ccc(NC(=O)C3COc4ccccc4O3)cc2O1 (stereo unspecified) | 0.6 | 41 | 33 | 168* | 4.9* | 8
Cc1ccc2cc(CCNC(=O)c3ccco3)c(=O)[nH]c2c1C | 1 | 4 | -3 | 129 | 3.9* | 10
COc1ccc(OC)c(S(=O)(=O)N2CCCC(C(=O)NCCN3CCOCC3)C2)c1 (stereo unspecified) | / | / | -11 | / | / | /
O=C(CSC(=S)N1CCCC1)c1ccccc1 | / | / | 16 | / | / | /
C=CCOc1ccccc1CN(C(=O)CCl)c1ccc2c(c1)OCO2 | / | / | 96* | / | / | /
Oc1ccc2c(c1)oc1cc(O)ccc12 | 1 | -1 | -1 | 2 | 7* | -4
O=C(/C(C=Nc1ccc(F)cc1)=C(/O)c1ccco1)C(F)(F)F | 0.2 | 79* | 15 | 106 | 3.4* | 10
N=c1c2c(n(Cc3ccc(Cl)c(Cl)c3)c3c1CCC3)CCCC2 | 1 | -4 | 65* | -12 | 0.9 | 42
COC(=O)[C@H](Cc1ccccc1)NC(=O)NCc1ccccc1OC | 1 | -3 | -36 | -2 | 1.2 | 0
CCC(C)Sc1cc(-c2nc3ccc(C)cn3c2NCc2ccccc2)ccc1OC (stereo unspecified) | / | / | 84*! | / | / | /
SMILES | FLuc stim CS | FLuc inhib CS | C8 TRAIL sens | APP 5'UTR act | NF-kB neuron act | PPC-1+TRAIL kill
CC1=CC(=O)C(C(C)C)=C/C1=N/OS(=O)(=O)c1ccccc1 | / | / | 69* | / | / | -1
COc1ccc(C(=O)OCC(=O)c2ccc(C3CCCCC3)cc2)cc1 | 1 | -2 | 10 | 25 | 1.1 | 1
COc1ccc(-c2ccc3c(c2)O/C(=C\c2ccsc2)C3=O)cn1 | / | / | -3 | / | / | /
CCC1CCCCN1S(=O)(=O)c1ccc(NC(=O)C2CC(=O)N(C(C)(C)C)C2)cc1 (stereo unspecified) | / | / | 22 | / | / | /
COc1ccc(/C=C/C(=O)c2ccc(O)cc2)cc1CN1CCOCC1 | 1.1 | -5 | -7 | 18 | 3.7* | -4
COC(=O)c1nc(NC(=S)NC(=O)c2cccs2)sc1C | / | / | 50* | / | / | /
Fc1ccccc1/C=N/Nc1nc2ccccc2o1 | / | / | 1 | / | / | /
COc1ccc(C(=O)CCC(=O)Nc2cccnc2)cc1OC | / | / | 0 | / | / | /
Cc1cccc(Cn2nnc3c2C(=O)c2ccccc2C3=O)c1 | 1.1 | -8 | 51* | -16 | 0.85 | 33
CCNC(=O)C1(C)CCCN(C(=O)c2sc(-c3ccccc3)nc2C)C1 (stereo unspecified) | / | / | -7 | / | / | /
CS(=O)(=O)Nc1ccc(-c2cnc3cccnn23)cc1 | / | / | 7 | / | / | /
C#Cc1ccc(NC(=O)C2(C)CCN2C(=O)Cc2ccc(C(C)C)cc2)cc1 (stereo unspecified) | / | / | 52* | / | / | /
CN(C)c1ccc(/C=C/c2nc3ccccc3c(=O)[nH]2)cc1 | / | / | 91* | / | / | /
CCc1nnc(NC(=O)c2ccc(OC)cc2OC)s1 | 0.5 | 54* | 28 | 111 | 2.2 | 34
COc1cccc(C(=O)Nc2ccc(C(=O)O)cc2)c1 | 1 | -3 | 7 | -3 | 1.4 | 12
COc1ccc(-c2nnc(SCc3csc(N)n3)n2C)cc1 | 1.1 | -5 | -18 | -10 | 1.2 | 8
Cc1cccc(C(=O)N/N=C/c2ccc[nH]2)c1 | 0.7 | 26 | -24 | -1 | 1.4 | 7
COC(=O)c1ccc(-c2nc3ccccc3[nH]2)cc1 | 0.1 | 91* | 82* | 131 | 7.1* | 36
COC(=O)c1ccccc1NC(=O)CSc1nncn1-c1cccnc1 | / | / | -10 | / | / | /
CCCCC(=O)N(C)c1c(C)nc2ccc(C(=O)NCCN(C)C)cn12 | / | / | -3 | / | / | /
CCc1ccc([C@@H]2C[C@H]3[C@@H](CN2S(=O)(=O)c2ccc(C)cc2)C(=O)C[C@@H](c2ccccc2)N3S(=O)(=O)c2ccc(C)cc2)cc1 | / | / | 10 | / | / | /
c1ccc([C@H]2CN3C(=N2)Sc2ccccc23)cc1 | / | / | 32 | / | / | /
Cc1ccsc1C(=O)NCCc1ccc(S(N)(=O)=O)cc1 | / | / | -2 | / | / | /
CCc1cc2c(=O)n(-c3ccc(C)cc3)cnc2s1 | 0.7 | 28 | 2 | 93 | 4.2* | 36
O=C(COc1ccc2ccccc2c1)Nc1ccc2c3c(cccc13)CC2 | 1.1 | -8 | 1 | 3 | 1.1 | -8
SMILES | FLuc stim CS | FLuc inhib CS | C8 TRAIL sens | APP 5'UTR act | NF-kB neuron act | PPC-1+TRAIL kill
Brc1ccc(C2=NC(Cc3ccccc3)CO2)cc1 (stereo unspecified) | 1 | 2 | -8 | 62 | 3.3* | 10
COc1cccc(C(=O)/C=C/c2ccc(OCC#N)c(OC)c2)c1 | 1 | 1 | 6 | -14 | 1.4 | 8
Cc1ccc(-c2nc3cc(N)ccc3o2)cc1Br | / | / | 24 | / | / | /
O=C(Nc1ccc(OC(F)F)cc1)Nc1cccc(C(F)(F)F)c1 | 1 | 4 | 60* | 0 | 0.82 | 17
CN(C)S(=O)(=O)Oc1cccc(C(=O)Nc2ccc(Cl)cc2)c1 | 0.8 | 16 | 49 | 141* | 5.3* | 17
Cc1nc(SCCc2nc3ccccc3[nH]2)c2oc3ccccc3c2n1 | / | / | -16 | / | / | /

Assay outcomes from PubChem BioAssay.
